Assay results pooled from the literature.
Compare with care: the assays were run in different laboratories.
Cell line: HepG2
Observed: cell growth or viability

| SMILES | test | setting | quantity | value |
| --- | --- | --- | --- | --- |
| O=C(CN1C(=O)/C(=C/c2ccc([N+](=O)[O-])cc2)SC1=S)Nc1ccccc1 | MTT | 10 µM | inhibition | 22.6% |
| COc1ccc(NC(=O)c2c(Nc3ccccc3)sc(C(=O)NN=Cc3ccc(Cl)cc3)c2NC(C)=O)cc1 | SRB | 0.1 µM, 48 h | viability | 92.3% |
| COc1ccc(-c2nc3ccccc3n2Cc2ccccc2)cc1OC | MTT | – | IC50 | 19.9 µM |
| COc1cc2ncnc(Nc3ccc(F)c(Cl)c3)c2cc1NC(=O)N/N=C/c1cccn1CCN1CCN(C)CC1 | MTT | 72 h | IC50 | 0.22 µM |
| CCOC(=O)c1ccc(-n2c(C)cc(/C=C/c3ccc(OCC)cc3)c(C#N)c2=O)cc1 | MTT | 6.25 µM, 24 h | viability | 100% |
| C=CCn1c(-c2ccc([N+](=O)[O-])cc2)nc2ccccc21 | MTT | – | IC50 | 36.8 µM |
| COc1ccc(NC(=O)c2c(Nc3ccccc3)sc(C(=O)NN=Cc3cc(OC)c(OC)c(OC)c3)c2NC(C)=O)cc1 | SRB | 1 nM, 48 h | viability | 97.3% |
| CCn1cc(-c2nc(C)no2)c(=O)c2cc(F)c(N3CCC(C)CC3)cc21 | ATP luminescence | 48 h | EC50 | > 40 µM |
| Cc1cc(Nc2ccc(C(=O)N/N=C/c3ccncc3)cc2)c2cccc(O)c2n1 | MTT | 20 µM | inhibition | 47.7% |
| COc1ccc(NC(=O)c2c(Nc3ccccc3)sc(C#N)c2NC(=O)CNc2ccc(O)cc2)cc1 | SRB | 1 nM, 48 h | viability | 102% |
| CC(=O)Nc1cccc(-n2c(=O)n(C3CC3)c(=O)c3c(Nc4ccc(I)cc4F)n(C)c(=O)c(C)c32)c1 | resazurin | 6.25 nM, 72 h | viability | 68% |
| COc1ccc(NC(=O)c2c(Nc3ccccc3)sc(C#N)c2NC(=O)CNc2ccccc2Cl)cc1 | SRB | 1 nM, 48 h | viability | 101% |
| CCOC(=O)c1ccc(-n2c(C)cc(C)c(C#N)c2=O)cc1 | MTT | 1.56 µM, 24 h | viability | 100% |
| c1cncc(-c2nc3ccccc3[nH]2)c1 | MTT | 48 h | IC50 | 70.6 µM |
| CCOC(=O)c1ccc(-n2c(C)cc(/C=C/c3ccc(OC)cc3)c(C#N)c2=O)cc1 | MTT | 12.5 µM, 24 h | viability | 83.5% |
| COc1ccc(NCC(=O)Nc2c(C#N)sc(Nc3ccccc3)c2C(=O)Nc2ccc(OC)cc2)cc1 | SRB | 0.1 µM, 48 h | viability | 84.4% |
| Cc1cc(=O)oc2ccc(-c3cc(-c4cccs4)nc(N)n3)c(O)c12 | MTT | 8 µg/mL, 72 h | inhibition | 0% |
| COc1ccc(NC(=O)c2c(Nc3ccccc3)sc(C#N)c2NC(=O)CNc2ccc([N+](=O)[O-])cc2)cc1 | SRB | 10 nM, 48 h | viability | 86.4% |
| Cc1ccc2nc(-c3ccc([N+](=O)[O-])cc3)n(Cc3ccc(Cl)cc3)c2c1 | MTT | – | IC50 | 5.53 µM |
| COc1ccc(-c2cc(-c3ccc4oc(=O)cc(C)c4c3O)nc(N)n2)cc1 | MTT | 8 µg/mL, 72 h | inhibition | 0% |
| CCOC(=O)c1ccc(-n2c(-c3ccc(C)cc3)cc(-c3ccc(O)cc3)c(C#N)c2=O)cc1 | MTT | 100 µM, 24 h | viability | 18.3% |
| COc1ccc(C=NNC(=O)c2sc(Nc3ccccc3)c(C(=O)Nc3ccc(OC)cc3)c2NC(C)=O)cc1 | SRB | 0.1 µM, 48 h | viability | 76.5% |
| CCn1cc(-c2nc(C)no2)c(=O)c2cc(F)c(N3CCC(F)(F)CC3)cc21 | ATP luminescence | 48 h | EC50 | > 40 µM |
| COc1cccc(NC(=O)CN2C(=O)/C(=C/c3cccs3)SC2=S)c1 | MTT | 10 µM | inhibition | 12.2% |
